Measurements as given in ChEMBL document CHEMBL4346689, “Novel benzenesulfonamide and 1,2-benzisothiazol-3(2H)-one-1,1-dioxide derivatives as potential selective COX-2 inhibitors” (Eur J Med Chem, 2019).

Key:
[1] = target: T1, Prostaglandin G/H synthase 1 (Ovis aries, UniProt P05979); assay: Inhibition of ovine COX1 assessed as reduction in oxidized TMPD using arachidonic acid as substrate preincubated for 5 mins followed by substrate addition and measured after 2 mins by colorimetric assay
T1 sequence (P05979 whole entry): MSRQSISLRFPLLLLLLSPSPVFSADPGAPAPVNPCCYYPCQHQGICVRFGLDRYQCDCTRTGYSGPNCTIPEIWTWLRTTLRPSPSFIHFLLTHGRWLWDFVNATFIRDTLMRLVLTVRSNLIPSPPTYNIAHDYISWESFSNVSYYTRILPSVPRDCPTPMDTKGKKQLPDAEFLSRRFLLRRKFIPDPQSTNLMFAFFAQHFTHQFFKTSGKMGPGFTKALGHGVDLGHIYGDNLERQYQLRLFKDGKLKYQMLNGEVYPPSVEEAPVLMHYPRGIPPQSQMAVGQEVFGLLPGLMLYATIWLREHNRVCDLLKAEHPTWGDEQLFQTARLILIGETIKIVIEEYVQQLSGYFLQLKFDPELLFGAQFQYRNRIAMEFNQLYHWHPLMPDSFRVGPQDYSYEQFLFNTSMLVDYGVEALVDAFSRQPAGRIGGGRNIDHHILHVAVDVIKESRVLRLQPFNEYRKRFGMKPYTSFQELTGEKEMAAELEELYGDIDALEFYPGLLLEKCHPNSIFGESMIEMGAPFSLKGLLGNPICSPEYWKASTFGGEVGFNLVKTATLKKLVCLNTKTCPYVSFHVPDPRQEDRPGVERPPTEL

[2] = system: Rattus norvegicus; assay: Antiinflammatory activity against carrageenan-induced paw oedema in albino rat assessed as hind paw thickness at 18 mg/kg, ip pretreated for 1 hr followed by carrageenan challenge and measured immediately by caliper method (reference value: 0.24 +/- 0.24 millimeter); type: functional
[3] = system: Rattus norvegicus; assay: Antiinflammatory activity against carrageenan-induced paw oedema in albino rat assessed as hind paw thickness at 18 mg/kg, ip pretreated for 1 hr followed by carrageenan challenge and measured after 1 hr by caliper method (reference value: 0.73 +/- 0.03 millimeter); type: functional
How it was run: (§1)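 Male albino rats, 150–200 g, six per group, housed at 27 °C on a 12/12 light-dark cycle. Given 18 mg/kg i.p.; control group left untreated. Right hind paw injected 1 h later with 0.1 mL 10% carrageenin. Paw thickness measured by skin caliper at 1, 2, 3 and 4 h after injection. Reported as mean ± S.D., n = 6; significance p < 0.05.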

[4] = system: Rattus norvegicus; assay: Antiinflammatory activity against carrageenan-induced paw oedema in albino rat assessed as hind paw thickness at 18 mg/kg, ip pretreated for 1 hr followed by carrageenan challenge and measured after 2 hrs by caliper method (reference value: 0.84 +/- 0.02 millimeter); type: functional; how it was run: as §1
[5] = system: Rattus norvegicus; assay: Antiinflammatory activity against carrageenan-induced paw oedema in albino rat assessed as hind paw thickness at 18 mg/kg, ip pretreated for 1 hr followed by carrageenan challenge and measured after 3 hrs by caliper method (reference value: 0.94 +/- 0.02 millimeter); type: functional; how it was run: as §1
[6] = system: Rattus norvegicus; assay: Antiinflammatory activity against carrageenan-induced paw oedema in albino rat assessed as hind paw thickness at 18 mg/kg, ip pretreated for 1 hr followed by carrageenan challenge and measured after 4 hrs by caliper method (reference value: 1.24 +/- 0.02 millimeter); type: functional; how it was run: as §1
[7] = system: Rattus norvegicus; assay: Antiinflammatory activity in albino rat assessed as inhibition of carrageenan-induced paw edema at 18 mg/kg, ip pretreated for 1 hr followed by carrageenan challenge and measured after 1 hr by caliper method relative to control; type: functional
How it was run: (§2)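 Carrageenin paw edema in male albino rats (150–200 g, n = 6 per group), 18 mg/kg i.p. 1 h before 0.1 mL 10% carrageenin into the right hind paw. Caliper thickness at 1–4 h. Percent edema inhibition derived from thickness change relative to the untreated control group.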

[8] = system: Rattus norvegicus; assay: Antiinflammatory activity in albino rat assessed as inhibition of carrageenan-induced paw edema at 18 mg/kg, ip pretreated for 1 hr followed by carrageenan challenge and measured after 2 hrs by caliper method relative to control; type: functional; how it was run: as §2
[9] = system: Rattus norvegicus; assay: Antiinflammatory activity in albino rat assessed as inhibition of carrageenan-induced paw edema at 18 mg/kg, ip pretreated for 1 hr followed by carrageenan challenge and measured after 3 hrs by caliper method relative to control; type: functional; how it was run: as §2
[10] = system: Rattus norvegicus; assay: Antiinflammatory activity in albino rat assessed as inhibition of carrageenan-induced paw edema at 18 mg/kg, ip pretreated for 1 hr followed by carrageenan challenge and measured after 4 hrs by caliper method relative to control; type: functional; how it was run: as §2
[11] = Ulcerogenicity in albino rat assessed as average severity score at 18 mg/kg, po administrated once daily for 3 successive days and measured after 6 hrs from last dose (reference value: 0); type: toxicity, organism-based; conditions: in vivo
[12] = Ulcerogenicity in albino rat assessed as incidence of gastric ulceration at 18 mg/kg, po administrated once daily for 3 successive days and measured after 6 hrs from last dose relative to control; type: toxicity, organism-based; conditions: in vivo
[13] = Ulcerogenicity in albino rat assessed as ulcer index at 18 mg/kg, po administrated once daily for 3 successive days and measured after 6 hrs from last dose (reference value: 0); type: toxicity, organism-based; conditions: in vivo

Row | SMILES | IC50 [1] [µM] | Activity [2] [mm] | Activity [3] [mm] | Activity [4] [mm] | Activity [5] [mm] | Activity [6] [mm] | inhibition in vivo at 18 mg/kg [7] [%] | inhibition in vivo at 18 mg/kg [8] [%] | inhibition in vivo at 18 mg/kg [9] [%] | inhibition in vivo at 18 mg/kg [10] [%] | Activity [11] | Activity [12] [%] | UI [13]
1 | O=S(=O)(NCc1ccccc1)c1ccccc1-c1nnc(S)n1/N=C/c1ccccc1 | 6.45 |  |  |  |  |  |  |  |  |  |  |  | 
2 | COc1ccc(/C=N/n2c(S)nnc2-c2ccccc2S(=O)(=O)NCc2ccccc2)cc1 | 3.25 |  |  |  |  |  |  |  |  |  |  |  | 
3 | O=S(=O)(NCc1ccccc1)c1ccccc1-c1nnc(S)n1/N=C/c1ccc(Cl)cc1 | 5.71 |  |  |  |  |  |  |  |  |  |  |  | 
4 | CC(C)NS(=O)(=O)c1ccccc1C(=O)N1N=C(c2ccccc2)CC1=O | 12.2 | 0.24 | 0.42 | 0.5 | 0.52 | 0.54 | 42.5 | 43.5 | 44.7 | 56.5 | 0.2 | 20 | 4
5 | O=S(=O)(NCc1ccccc1)c1ccccc1-c1nnc(S)o1 | 4.52 |  |  |  |  |  |  |  |  |  |  |  | 
6 | Cc1ccc(-c2cc(C(F)(F)F)nn2-c2ccc(S(N)(=O)=O)cc2)cc1 [CELECOXIB] |  | 0.24 | 0.41 | 0.44 | 0.44 | 0.46 | 43.8 | 47.6 | 53.2 | 62.9 | 0 | 0 | 3
7 | Nn1c(S)nnc1-c1ccccc1S(=O)(=O)NCc1ccccc1 | 2.98 | 0.24 | 0.44 | 0.48 | 0.56 | 0.63 | 39.7 | 42.9 | 45.4 | 49.2 | 3.6 | 100 | 360
8 | COc1ccc2c(c1)c(CC(=O)O)c(C)n2C(=O)c1ccc(Cl)cc1 [INDOMETHACIN] |  |  |  |  |  |  |  |  |  |  | 4.8 | 100 | 480

More lines, in order of falling IC50 [1], values ahead:

Row | IC50 [1] [µM] | SMILES | Activity [2] [mm] | Activity [3] [mm] | Activity [4] [mm] | Activity [5] [mm] | Activity [6] [mm] | inhibition in vivo at 18 mg/kg [7] [%] | inhibition in vivo at 18 mg/kg [8] [%] | inhibition in vivo at 18 mg/kg [9] [%] | inhibition in vivo at 18 mg/kg [10] [%] | Activity [11] | Activity [12] [%] | UI [13]
9 | 11.8 | Cc1cc(-c2ccccc2)n(C(=O)C(C(=O)n2nc(C)cc2-c2ccccc2)N2C(=O)c3ccccc3S2(=O)=O)n1 | 0.24 | 0.36 | 0.41 | 0.41 | 0.48 | 50.7 | 51.2 | 56.4 | 61.3 | 0.2 | 20 | 4
10 | 9.24 | Cc1cc(-c2ccccc2)n(C(=O)c2ccccc2S(=O)(=O)NC(C)C)n1 | 0.24 | 0.32 | 0.36 | 0.38 | 0.43 | 56.2 | 57.1 | 59.6 | 65.3 | 0.2 | 20 | 4
11 | 8.21 | CCSc1nnc(-c2ccccc2S(=O)(=O)NCc2ccccc2)o1 |  |  |  |  |  |  |  |  |  |  |  | 
12 | 7.65 | O=C(N/N=C/c1ccc(Cl)cc1)C(C(=O)N/N=C/c1ccc(Cl)cc1)N1C(=O)c2ccccc2S1(=O)=O |  |  |  |  |  |  |  |  |  |  |  | 
13 | 4.21 | O=S(=O)(NCc1ccccc1)c1ccccc1-c1nnc(S)n1/N=C/c1ccc(Br)cc1 |  |  |  |  |  |  |  |  |  |  |  | 
14 | 3.68 | O=S(=O)(NCc1ccccc1)c1ccccc1-c1nnc(SCc2ccccc2)o1 |  |  |  |  |  |  |  |  |  |  |  | 
15 | 2.78 | O=C(N/N=C/c1ccc(F)cc1)C(C(=O)N/N=C/c1ccc(F)cc1)N1C(=O)c2ccccc2S1(=O)=O | 0.24 | 0.36 | 0.4 | 0.43 | 0.55 | 50.7 | 52.4 | 54.2 | 54.3 | 1.2 | 100 | 120
16 | 1.98 | O=C(N/N=C/c1ccccc1)C(C(=O)N/N=C/c1ccccc1)N1C(=O)c2ccccc2S1(=O)=O |  |  |  |  |  |  |  |  |  |  |  | 
